# Reference: ChEMBL document CHEMBL5058577, “EUbOPEN Chemogenomics Library 2 (Multiplex)” (2022)
# Tested on: U2OS
# Assay: Multiplex assay against U2OS
# Format: toxicity, cell-based
# Details: human
# Outline: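 With compound added, live cells were imaged on a CQ1 microscope at 37°C and 5% CO2; staining with Hoechst33342, BioTracker Green Microtubule Cytoskeleton Dye, MitoTracker Red and Annexin V Alexa Fluor 680 had been done at seeding. The CellPathfinder machine-learning gating scheme split cells into Hoechst high-intensity objects or normal cells, normal cells into healthy, pyknosed or fragmented nuclei, and pyknosed cells into mitotic or apoptotic. The tubulin, mitochondrial-mass and membrane-permeability phenotypes are per cents of healthy-nucleus cells.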
# [1] = 12 h, 1 µM, compound concentration 1 uM, replicate 1
# [2] = 12 h, 1 µM, compound concentration 1 uM, replicate 2
# [3] = 12 h, 10 µM, compound concentration 10 uM, replicate 1
# [4] = 12 h, 10 µM, compound concentration 10 uM, replicate 2
# [5] = 24 h, 1 µM, compound concentration 1 uM, replicate 1
# [6] = 24 h, 1 µM, compound concentration 1 uM, replicate 2
# [7] = 24 h, 10 µM, compound concentration 10 uM, replicate 1
# [8] = 24 h, 10 µM, compound concentration 10 uM, replicate 2
# [9] = 48 h, 1 µM, compound concentration 1 uM, replicate 1
# [10] = 48 h, 1 µM, compound concentration 1 uM, replicate 2
# [11] = 48 h, 10 µM, compound concentration 10 uM, replicate 1
# [12] = 48 h, 10 µM, compound concentration 10 uM, replicate 2
smiles,measurement,setting,value
C=CCN1C[C@H](C(=O)N(CCCN(C)C)C(=O)NCC)C[C@@H]2c3cccc4[nH]cc(c34)C[C@H]21 [CABERGOLINE],Population Apoptotic (%),[1],86%
same,Population Fragmented Nuclei (%),[1],13%
same,Population Healthy Nuclei (%),[1],72%
same,Population Hoechst High Intensity Objects (%),[1],2%
same,Population Membrane Permeable-Phenotype (%),[1],3%
same,Population Mitochondria Different-Phenotype (%),[1],1%
same,Population Mitotic Cells (%),[1],13%
same,Population Normal (%),[1],97%
same,Population Pyknosed Nuclei (%),[1],13%
same,Population Tubulin-Different-Phenotype (%),[1],1%
same,Total Cell Count,[1],228
same,Population Apoptotic (%),[2],57%
same,Population Fragmented Nuclei (%),[2],9%
same,Population Healthy Nuclei (%),[2],84%
same,Population Hoechst High Intensity Objects (%),[2],3%
same,Population Membrane Permeable-Phenotype (%),[2],8%
same,Population Mitochondria Different-Phenotype (%),[2],4%
same,Population Mitotic Cells (%),[2],42%
same,Population Normal (%),[2],96%
same,Population Pyknosed Nuclei (%),[2],5%
same,Population Tubulin-Different-Phenotype (%),[2],5%
same,Total Cell Count,[2],129
same,Population Apoptotic (%),[3],69%
same,Population Fragmented Nuclei (%),[3],35%
same,Population Healthy Nuclei (%),[3],52%
same,Population Hoechst High Intensity Objects (%),[3],3%
same,Population Membrane Permeable-Phenotype (%),[3],15%
same,Population Mitochondria Different-Phenotype (%),[3],9%
same,Population Mitotic Cells (%),[3],30%
same,Population Normal (%),[3],96%
same,Population Pyknosed Nuclei (%),[3],11%
same,Population Tubulin-Different-Phenotype (%),[3],11%
same,Total Cell Count,[3],228
same,Population Apoptotic (%),[4],64%
same,Population Fragmented Nuclei (%),[4],17%
same,Population Healthy Nuclei (%),[4],70%
same,Population Hoechst High Intensity Objects (%),[4],2%
same,Population Membrane Permeable-Phenotype (%),[4],13%
same,Population Mitochondria Different-Phenotype (%),[4],21%
same,Population Mitotic Cells (%),[4],35%
same,Population Normal (%),[4],97%
same,Population Pyknosed Nuclei (%),[4],12%
same,Population Tubulin-Different-Phenotype (%),[4],9%
same,Total Cell Count,[4],143
same,Population Apoptotic (%),[5],82%
same,Population Fragmented Nuclei (%),[5],15%
same,Population Healthy Nuclei (%),[5],74%
same,Population Hoechst High Intensity Objects (%),[5],3%
same,Population Membrane Permeable-Phenotype (%),[5],1%
same,Population Mitochondria Different-Phenotype (%),[5],1%
same,Population Mitotic Cells (%),[5],17%
same,Population Normal (%),[5],96%
same,Population Pyknosed Nuclei (%),[5],10%
same,Population Tubulin-Different-Phenotype (%),[5],0%
same,Total Cell Count,[5],295
same,Population Apoptotic (%),[6],64%
same,Population Fragmented Nuclei (%),[6],7%
same,Population Healthy Nuclei (%),[6],83%
same,Population Hoechst High Intensity Objects (%),[6],1%
same,Population Membrane Permeable-Phenotype (%),[6],9%
same,Population Mitochondria Different-Phenotype (%),[6],4%
same,Population Mitotic Cells (%),[6],35%
same,Population Normal (%),[6],98%
same,Population Pyknosed Nuclei (%),[6],8%
same,Population Tubulin-Different-Phenotype (%),[6],6%
same,Total Cell Count,[6],162
same,Population Apoptotic (%),[7],65%
same,Population Fragmented Nuclei (%),[7],33%
same,Population Healthy Nuclei (%),[7],54%
same,Population Hoechst High Intensity Objects (%),[7],3%
same,Population Membrane Permeable-Phenotype (%),[7],10%
same,Population Mitochondria Different-Phenotype (%),[7],5%
same,Population Mitotic Cells (%),[7],34%
same,Population Normal (%),[7],96%
same,Population Pyknosed Nuclei (%),[7],11%
same,Population Tubulin-Different-Phenotype (%),[7],4%
same,Total Cell Count,[7],228
same,Population Apoptotic (%),[8],88%
same,Population Fragmented Nuclei (%),[8],14%
same,Population Healthy Nuclei (%),[8],75%
same,Population Hoechst High Intensity Objects (%),[8],2%
same,Population Membrane Permeable-Phenotype (%),[8],13%
same,Population Mitochondria Different-Phenotype (%),[8],12%
same,Population Mitotic Cells (%),[8],11%
same,Population Normal (%),[8],97%
same,Population Pyknosed Nuclei (%),[8],10%
same,Population Tubulin-Different-Phenotype (%),[8],10%
same,Total Cell Count,[8],165
same,Population Apoptotic (%),[9],88%
same,Population Fragmented Nuclei (%),[9],13%
same,Population Healthy Nuclei (%),[9],77%
same,Population Hoechst High Intensity Objects (%),[9],2%
same,Population Membrane Permeable-Phenotype (%),[9],5%
same,Population Mitochondria Different-Phenotype (%),[9],1%
same,Population Mitotic Cells (%),[9],11%
same,Population Normal (%),[9],97%
same,Population Pyknosed Nuclei (%),[9],8%
same,Population Tubulin-Different-Phenotype (%),[9],3%
same,Total Cell Count,[9],405
same,Population Apoptotic (%),[10],93%
same,Population Healthy Nuclei (%),[10],73%
same,Population Hoechst High Intensity Objects (%),[10],3%
same,Population Membrane Permeable-Phenotype (%),[10],4%
same,Population Mitochondria Different-Phenotype (%),[10],4%
same,Population Mitotic Cells (%),[10],6%
same,Population Normal (%),[10],96%
same,Population Pyknosed Nuclei (%),[10],13%
same,Total Cell Count,[10],221
same,Population Apoptotic (%),[11],86%
same,Population Fragmented Nuclei (%),[11],30%
same,Population Healthy Nuclei (%),[11],57%
same,Population Hoechst High Intensity Objects (%),[11],3%
same,Population Membrane Permeable-Phenotype (%),[11],7%
same,Population Mitochondria Different-Phenotype (%),[11],1%
same,Population Mitotic Cells (%),[11],13%
same,Population Normal (%),[11],96%
same,Population Pyknosed Nuclei (%),[11],12%
same,Population Tubulin-Different-Phenotype (%),[11],3%
same,Total Cell Count,[11],303
same,Population Apoptotic (%),[12],87%
same,Population Fragmented Nuclei (%),[12],13%
same,Population Healthy Nuclei (%),[12],66%
same,Population Hoechst High Intensity Objects (%),[12],4%
same,Population Membrane Permeable-Phenotype (%),[12],9%
same,Population Mitochondria Different-Phenotype (%),[12],9%
same,Population Mitotic Cells (%),[12],12%
same,Population Normal (%),[12],95%
same,Population Pyknosed Nuclei (%),[12],20%
same,Population Tubulin-Different-Phenotype (%),[12],5%
same,Total Cell Count,[12],206
